In brackets after ≈: the same amount, converted by molar mass.
Tests used:
[1] = Selectivity index, ratio of IC50 for HEK293T cells to MIC for methicillin-resistant Staphylococcus aureus ATCC 33591; format: toxicity; details: human, read-out: Selectivity Index
[2] = Selectivity index, ratio of IC50 for HEK293T cells to MIC for Staphylococcus aureus CMCC(B) 26003; format: toxicity; details: human, read-out: Selectivity Index
[3] = Selectivity index, ratio of IC50 for HEK293T cells to MIC for Streptococcus pyogenes CMCC 32067; format: toxicity; details: human, read-out: Selectivity Index
[4] = Selectivity index, ratio of IC50 for HEK293T cells to MIC for methicillin-resistant Staphylococcus aureus ATCC 43300; format: toxicity; details: human, read-out: Selectivity Index
Streptococcus pyogenes = assay: Antibacterial activity against Streptococcus pyogenes CMCC 32067 measured after 24 hrs by ELISA; format: functional; details: CMCC 32067, 24 h
Procedure, shortened: (§1)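 Broth microdilution MIC. Mid-log bacteria in MHB or TSB diluted 1000-fold, inoculated at 10^5 CFU/mL. Compounds added from DMSO stocks; final DMSO at most 0.05%. Incubation 24 h at 37 °C. Growth read as absorbance at 630 nm. MIC taken as the lowest concentration giving complete growth inhibition. Three independent experiments.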

[5] = Selectivity index, ratio of IC50 for HEK293T cells to MIC for Escherichia coli CMCC 25922; format: toxicity; details: human, read-out: Selectivity Index
[6] = Selectivity index, ratio of IC50 for HEK293T cells to MIC for Bacillus subtilis CMCC 63501; format: toxicity; details: human, read-out: Selectivity Index
Pseudomonas aeruginosa [7] = assay: Antibacterial activity against multidrug-resistant Pseudomonas aeruginosa ATCC BAA-2111 measured after 24 hrs by ELISA; format: functional; details: ATCC BAA-2111, 24 h
Procedure, shortened: (§2)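 Broth serial dilution MIC. Mid-log bacteria in Mueller-Hinton or Tryptone Soya broth, diluted 1000-fold and inoculated at 10^5 CFU/mL. Compounds from DMSO stock, final DMSO ≤0.05%. Incubated 24 h at 37 °C; growth read as absorbance at 630 nm. MIC is the lowest concentration giving complete growth inhibition. Three independent experiments.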

SGC-7901 = assay: Cytotoxicity against human SGC7901 cells measured after 48 hrs by CCK8 assay; format: functional, cell-based; details: SGC-7901, 48 h
Procedure, shortened: (§3)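 Cells kept in DMEM with 10% FBS and penicillin-streptomycin at 37 °C, 5% CO2. About 1×10^4 cells per well attached for 24 h, then exposed for 48 h to 0.3, 1, 3, 10, 30 and 100 µmol/L of compound, in triplicate wells. CCK-8 added for 3 h, OD read at 450 nm. IC50 is the concentration inhibiting growth by 50%.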

HEK-293T = assay: Cytotoxicity against HEK293T cells measured after 48 hrs by CCK8 assay; format: cell-based; details: Homo sapiens; procedure, shortened: as §3
[8] = Cytotoxicity against human A590 cells measured after 48 hrs by CCK8 assay; format: functional, cell-based; procedure, shortened: as §3
[9] = Selectivity index, ratio of IC50 for HEK293T cells to MIC for multidrug-resistant Pseudomonas aeruginosa ATCC BAA-2111; format: toxicity; details: human, read-out: Selectivity Index
Enterococcus faecalis = assay: Antibacterial activity against Enterococcus faecalis CMCC 29212 measured after 24 hrs by ELISA; format: functional; details: CMCC 29212, 24 h; procedure, shortened: as §1
[10] = Selectivity index, ratio of IC50 for HEK293T cells to MIC for multidrug-resistant Escherichia coli ATCC BAA-196; format: toxicity; details: human, read-out: Selectivity Index
[11] = Selectivity index, ratio of IC50 for HEK293T cells to MIC for Escherichia coli CMCC 44568; format: toxicity; details: human, read-out: Selectivity Index
Staphylococcus aureus [12] = assay: Antibacterial activity against Staphylococcus aureus CMCC(B) 26003 measured after 24 hrs by ELISA; format: functional; details: CMCC(B) 26003, 24 h; procedure, shortened: as §1
[13] = Selectivity index, ratio of IC50 for HEK293T cells to MIC for Pseudomonas aeruginosa CMCC 27853; format: toxicity; details: human, read-out: Selectivity Index
Escherichia coli [14] = assay: Antibacterial activity against Escherichia coli CMCC 44568 measured after 24 hrs by ELISA; format: functional; details: CMCC 44568, 24 h; procedure, shortened: as §1
Staphylococcus aureus [15] = assay: Antibacterial activity against methicillin-resistant Staphylococcus aureus ATCC 43300 measured after 24 hrs by ELISA; format: functional; details: ATCC 43300, 24 h; procedure, shortened: as §2
Escherichia coli [16] = assay: Antibacterial activity against Escherichia coli CMCC 25922 measured after 24 hrs by ELISA; format: functional; details: CMCC 25922, 24 h; procedure, shortened: as §1
Staphylococcus aureus [17] = assay: Antibacterial activity against Staphylococcus aureus CMCC 25923 measured after 24 hrs by ELISA; format: functional; details: CMCC 25923, 24 h; procedure, shortened: as §1
[18] = Selectivity index, ratio of IC50 for HEK293T cells to MIC for Pseudomonas aeruginosa CMCC 10104; format: toxicity; details: human, read-out: Selectivity Index
Pseudomonas aeruginosa [19] = assay: Antibacterial activity against Pseudomonas aeruginosa CMCC 27853 measured after 24 hrs by ELISA; format: functional; details: CMCC 27853, 24 h; procedure, shortened: as §1
Escherichia coli [20] = assay: Antibacterial activity against multidrug-resistant Escherichia coli ATCC BAA-196 measured after 24 hrs by ELISA; format: functional; details: ATCC BAA-196, 24 h; procedure, shortened: as §2
Pseudomonas aeruginosa [21] = assay: Antibacterial activity against Pseudomonas aeruginosa CMCC 10104 measured after 24 hrs by ELISA; format: functional; details: CMCC 10104, 24 h; procedure, shortened: as §1
Staphylococcus aureus [22] = assay: Antibacterial activity against methicillin-resistant Staphylococcus aureus ATCC 33591 measured after 24 hrs by ELISA; format: functional; details: ATCC 33591, 24 h; procedure, shortened: as §2
[23] = Selectivity index, ratio of IC50 for HEK293T cells to MIC for Staphylococcus aureus CMCC 25923; format: toxicity; details: human, read-out: Selectivity Index
[24] = Selectivity index, ratio of IC50 for HEK293T cells to MIC for Streptococcus pneumoniae CMCC 31968; format: toxicity; details: human, read-out: Selectivity Index
Streptococcus pneumoniae = assay: Antibacterial activity against Streptococcus pneumoniae CMCC 31968 measured after 24 hrs by ELISA; format: functional; details: CMCC 31968, 24 h
[25] = Selectivity index, ratio of IC50 for HEK293T cells to MIC for Enterococcus faecalis CMCC 29212; format: toxicity; details: human, read-out: Selectivity Index
Bacillus subtilis = assay: Antibacterial activity against Bacillus subtilis CMCC 63501 measured after 24 hrs by ELISA; format: functional; details: CMCC 63501, 24 h; procedure, shortened: as §1

| SMILES | selectivity ratio [1] | selectivity ratio [2] | selectivity ratio [3] | selectivity ratio [4] | MIC (Streptococcus pyogenes) [µM] | selectivity ratio [5] | selectivity ratio [6] | MIC (Pseudomonas aeruginosa [7]) [µM] | IC50 (SGC-7901) [µM] | IC50 (HEK-293T) [µM] | IC50 [8] [µM] | selectivity ratio [9] | MIC (Enterococcus faecalis) [µM] | selectivity ratio [10] | selectivity ratio [11] | MIC (Staphylococcus aureus [12]) [µM] | selectivity ratio [13] | MIC (Escherichia coli [14]) [µM] | MIC (Staphylococcus aureus [15]) [µM] | MIC (Escherichia coli [16]) [µM] | further results |
| --- | --- | --- | --- | --- | --- | --- | --- | --- | --- | --- | --- | --- | --- | --- | --- | --- | --- | --- | --- | --- | --- |
| CC/C(=N/NC(=N)N)c1cn(S(=O)(=O)c2ccc(C)cc2)c2ccc(Br)cc12 | 26.6 | 13.3 | 0.42 | 26.6 | 139 (≈ 64.2 µg/mL) | 1.66 | 26.6 | > 69.4 | 3.92 | 57.6 | 2.33 | < 0.83 | 4.34 (≈ 2.01 µg/mL) | 6.64 | 13.3 | 4.34 (≈ 2.01 µg/mL) | < 0.21 | 4.34 (≈ 2.01 µg/mL) | 2.17 (≈ 1 µg/mL) | 34.7 (≈ 16 µg/mL) | MIC (Staphylococcus aureus [17]): 2.17 µM (≈ 1 µg/mL); selectivity ratio [18]: < 0.21; MIC (Pseudomonas aeruginosa [19]): > 278 µM; MIC (Escherichia coli [20]): 8.68 µM (≈ 4.01 µg/mL); MIC (Pseudomonas aeruginosa [21]): > 278 µM; MIC (Staphylococcus aureus [22]): 2.17 µM (≈ 1 µg/mL); selectivity ratio [23]: 13.3; selectivity ratio [24]: 53.4; MIC (Streptococcus pneumoniae): 1.08 µM (≈ 0.499 µg/mL); selectivity ratio [25]: 13.3; MIC (Bacillus subtilis): 2.17 µM (≈ 1 µg/mL) |
| N=C(N)N/N=C\c1cn(S(=O)(=O)c2ccccc2)c2ccc(Br)cc12 | 30 | 0.47 | 0.23 | 30 | 305 (≈ 128 µg/mL) | 7.5 | 15 | > 76.4 | 3.06 | 71.6 | 14.7 | < 0.94 | 19.1 (≈ 8.02 µg/mL) | 30 | 60.2 | 153 (≈ 64.2 µg/mL) | < 0.23 | 1.19 (≈ 0.5 µg/mL) | 2.39 (≈ 1 µg/mL) | 9.55 (≈ 4.01 µg/mL) | MIC (Staphylococcus aureus [17]): 2.37 µM (≈ 0.996 µg/mL); selectivity ratio [18]: 7.5; MIC (Pseudomonas aeruginosa [19]): > 305 µM; MIC (Escherichia coli [20]): 2.39 µM (≈ 1 µg/mL); MIC (Pseudomonas aeruginosa [21]): 9.55 µM (≈ 4.01 µg/mL); MIC (Staphylococcus aureus [22]): 2.39 µM (≈ 1 µg/mL); selectivity ratio [23]: 30.2; selectivity ratio [24]: < 0.23; MIC (Streptococcus pneumoniae): > 305 µM; selectivity ratio [25]: 3.75; MIC (Bacillus subtilis): 4.77 µM (≈ 2 µg/mL) |

— ChEMBL document CHEMBL4400518, “Synthesis, antimicrobial and cytotoxic activities, and molecular docking studies of N-arylsulfonylindoles containing an aminoguanidine, a semicarbazide, and a thiosemicarbazide moiety” (Eur J Med Chem, 2019)
